# Measured values taken from ChEMBL document CHEMBL3351928, “Discovery of clinical candidate 1-(4-(3-(4-(1H-benzo[d]imidazole-2-carbonyl)phenoxy)pyrazin-2-yl)piperidin-1-yl)ethanone (AMG 579), a potent, selective, and efficacious inhibitor of phosphodiesterase 10A (PDE10A)” (J Med Chem, 2014).
# pEC50, pIC50: −log10 of the molar value.
# Tests used:
# [1] = Volume of distribution at steady state in non-human primates at 0.5 mg/kg, iv; assay type: ADME, organism-based; design: dose 0.5 mg/kg, route intravenous; details: monkey, in vivo, read-out: Vdss
# [2] = Half life in non-human primates at 0.5 mg/kg, iv; assay type: ADME, organism-based; design: dose 0.5 mg/kg, route intravenous; details: monkey, in vivo
# [3] = Clearance in dog at 0.5 mg/kg, iv; assay type: ADME, organism-based, Canis lupus familiaris; design: dose 0.5 mg/kg, route intravenous; details: in vivo
# Rattus norvegicus [4] = experiment: Reversal of PCP-induced hyperlocomotor activity in Sprague-Dawley rat assessed as effect on locomotor activity administered orally 1 hr before PCP dosing and measured at 10 mins intervals over 2 hrs period; assay type: functional; details: po, read-out: MED
# How it was run: (§1)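 Adult male Sprague-Dawley rats (250–280 g) were first acclimated to the test cage for 60 min. They then received oral doses of 0.1, 0.3, 1 or 3 mg/kg, n = 10. After 1 h they were given PCP 8 mg/kg subcutaneously. Photobeam breaks were collected at 10 min intervals and compiled over 2 h. Groups were compared with vehicle by one-way ANOVA followed by Dunnett's test, and the minimum effective dose was determined.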
# [5] = AUC in dog at 0.5 mg/kg, iv; assay type: ADME, organism-based, Canis lupus familiaris; design: dose 0.5 mg/kg, route intravenous; details: plasma
# [6] = Clearance in rat at 2 mg/kg, iv; assay type: ADME, organism-based; design: dose 2 mg/kg, route intravenous; details: in vivo
# [7] = Oral bioavailability in dog at 0.5 mg/kg; assay type: ADME, organism-based, Canis lupus familiaris; details: in vivo
# [8] = Metabolic stability in human liver microsomes assessed as clearance at 1 uM in presence of NADPH at 37 degC incubated for 30 mins; assay type: ADME; details: read-out: CLH
# [9] = Half life in dog at 0.5 mg/kg, iv; assay type: ADME, organism-based, Canis lupus familiaris; design: dose 0.5 mg/kg, route intravenous; details: in vivo
# Rattus norvegicus [10] = experiment: Target occupancy of PDE10A in Sprague-Dawley rat striatum measured 1 hr post dosing and 10 mins post iv dosing of tracer by LC-MS/MS method; assay type: functional, organism-based
# How it was run: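 Sprague-Dawley rats received oral doses of 0.1, 0.3, 1, 3, 10 and 30 mg/kg, n = 4 per dose. Tissue was taken 1 h after dosing and 10 min after IV tracer. Striatal tracer was compared with thalamic tracer by LC-MS/MS. An occupancy EC50 was calculated against total plasma concentration.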
# [11] = AUC in non-human primates at 0.5 mg/kg, iv; assay type: ADME, organism-based; design: dose 0.5 mg/kg, route intravenous; details: monkey, plasma
# [12] = AUC in dog at 0.5 mg/kg, po; assay type: ADME, organism-based, Canis lupus familiaris; design: dose 0.5 mg/kg, route oral; details: plasma
# [13] = Half life in dog at 0.5 mg/kg, po; assay type: ADME, organism-based, Canis lupus familiaris; design: dose 0.5 mg/kg, route oral; details: in vivo
# [14] = Volume of distribution at steady state in dog at 0.5 mg/kg, iv; assay type: ADME, organism-based, Canis lupus familiaris; design: dose 0.5 mg/kg, route intravenous; details: in vivo, read-out: Vdss
# [15] = Clearance in non-human primates at 0.5 mg/kg, iv; assay type: ADME, organism-based; design: dose 0.5 mg/kg, route intravenous; details: monkey, in vivo
# Rattus norvegicus [16] = experiment: (§2) Oral bioavailability in rat at 10 mg/kg; assay type: ADME, organism-based; details: in vivo
# [17] = Half life in rat at 2 mg/kg, iv; assay type: ADME, organism-based; design: dose 2 mg/kg, route intravenous; details: in vivo
# [18] = Volume of distribution at steady state in rat at 2 mg/kg, iv; assay type: ADME, organism-based; design: dose 2 mg/kg, route intravenous; details: in vivo, read-out: Vdss
# Rattus norvegicus [19] = experiment: Effect on locomotor activity in orally dosed Sprague-Dawley rat measured at 10 mins intervals over 2 hrs period; assay type: ADME, organism-based; details: in vivo, po; how it was run: as §1
# [20] = Metabolic stability in rat liver microsomes assessed as clearance at 1 uM in presence of NADPH at 37 degC incubated for 30 mins; assay type: ADME; details: read-out: CLH
# [21] = molecular target: cAMP and cAMP-inhibited cGMP 3',5'-cyclic phosphodiesterase 10A (Homo sapiens, UniProt Q9Y233); experiment: Inhibition of human recombinant PDE10A using cAMP as substrate incubated for 30 mins prior to substrate addition measured after 3 hrs to overnight by IMAP FRET assay
# cAMP and cAMP-inhibited cGMP 3',5'-cyclic phosphodiesterase 10A, sequence (Q9Y233 whole entry): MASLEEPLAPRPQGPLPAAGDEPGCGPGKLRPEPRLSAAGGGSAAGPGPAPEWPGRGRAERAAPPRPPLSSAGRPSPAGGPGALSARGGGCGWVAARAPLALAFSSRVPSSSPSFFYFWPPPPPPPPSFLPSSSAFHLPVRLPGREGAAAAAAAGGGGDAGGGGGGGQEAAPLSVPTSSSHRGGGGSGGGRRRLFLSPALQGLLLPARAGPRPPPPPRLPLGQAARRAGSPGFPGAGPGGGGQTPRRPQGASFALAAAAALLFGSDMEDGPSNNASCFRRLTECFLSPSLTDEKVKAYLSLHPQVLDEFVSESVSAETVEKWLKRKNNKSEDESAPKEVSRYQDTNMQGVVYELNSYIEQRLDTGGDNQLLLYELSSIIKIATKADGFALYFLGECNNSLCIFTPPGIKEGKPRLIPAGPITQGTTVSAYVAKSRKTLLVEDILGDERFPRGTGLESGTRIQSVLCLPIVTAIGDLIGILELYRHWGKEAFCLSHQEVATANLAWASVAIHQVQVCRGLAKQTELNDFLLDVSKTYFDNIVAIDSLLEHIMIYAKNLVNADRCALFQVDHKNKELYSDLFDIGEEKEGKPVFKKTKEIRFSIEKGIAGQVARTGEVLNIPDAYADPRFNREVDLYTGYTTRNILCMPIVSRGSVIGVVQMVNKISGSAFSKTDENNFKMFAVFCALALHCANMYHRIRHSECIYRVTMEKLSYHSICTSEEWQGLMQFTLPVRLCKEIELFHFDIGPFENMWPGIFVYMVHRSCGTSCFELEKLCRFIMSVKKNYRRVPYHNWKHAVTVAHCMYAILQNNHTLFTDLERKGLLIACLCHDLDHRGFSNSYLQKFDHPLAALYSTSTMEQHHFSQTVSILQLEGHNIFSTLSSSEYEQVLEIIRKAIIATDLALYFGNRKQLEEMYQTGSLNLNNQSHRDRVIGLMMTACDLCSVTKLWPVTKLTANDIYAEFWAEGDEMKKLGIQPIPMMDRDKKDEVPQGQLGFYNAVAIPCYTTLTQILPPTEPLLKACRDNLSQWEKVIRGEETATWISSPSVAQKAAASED
# Rattus norvegicus [22] = experiment: (§3) AUC in rat at 2 mg/kg, iv; assay type: ADME, organism-based, Plasma; design: dose 2 mg/kg, route intravenous; details: in vivo
# Rattus norvegicus [23] = experiment: (§4) AUC in rat at 10 mg/kg, po; assay type: ADME, organism-based, Plasma; design: dose 10 mg/kg, route oral; details: in vivo
# Rattus norvegicus [24] = experiment: Target occupancy of PDE10A in Sprague-Dawley rat striatum at 10 mg/kg, po administered as single dose measured 1 hr post dosing and 10 mins post iv dosing of tracer by LC-MS/MS method; assay type: functional
# [25] = Half life in rat at 10 mg/kg, po; assay type: ADME, organism-based; design: dose 10 mg/kg, route oral; details: in vivo
# [26] = as §2; assay type: ADME, organism-based; details: in vivo
# [27] = as §3; assay type: ADME, organism-based, Plasma; design: dose 2 mg/kg, route intravenous; details: plasma
# [28] = as §4; assay type: ADME, organism-based, Plasma; design: dose 10 mg/kg, route oral; details: plasma
# Phosphodiesterase 7 = Phosphodiesterase 7 (Homo sapiens, UniProt Q13946+Q9NP56); experiment: Inhibition of PDE7 (unknown origin); assay type: protein assay
# [29] = molecular target: cGMP-dependent 3',5'-cyclic phosphodiesterase (Homo sapiens, UniProt O00408); experiment: Inhibition of PDE2 (unknown origin)
# cGMP-dependent 3',5'-cyclic phosphodiesterase, sequence (O00408 whole entry): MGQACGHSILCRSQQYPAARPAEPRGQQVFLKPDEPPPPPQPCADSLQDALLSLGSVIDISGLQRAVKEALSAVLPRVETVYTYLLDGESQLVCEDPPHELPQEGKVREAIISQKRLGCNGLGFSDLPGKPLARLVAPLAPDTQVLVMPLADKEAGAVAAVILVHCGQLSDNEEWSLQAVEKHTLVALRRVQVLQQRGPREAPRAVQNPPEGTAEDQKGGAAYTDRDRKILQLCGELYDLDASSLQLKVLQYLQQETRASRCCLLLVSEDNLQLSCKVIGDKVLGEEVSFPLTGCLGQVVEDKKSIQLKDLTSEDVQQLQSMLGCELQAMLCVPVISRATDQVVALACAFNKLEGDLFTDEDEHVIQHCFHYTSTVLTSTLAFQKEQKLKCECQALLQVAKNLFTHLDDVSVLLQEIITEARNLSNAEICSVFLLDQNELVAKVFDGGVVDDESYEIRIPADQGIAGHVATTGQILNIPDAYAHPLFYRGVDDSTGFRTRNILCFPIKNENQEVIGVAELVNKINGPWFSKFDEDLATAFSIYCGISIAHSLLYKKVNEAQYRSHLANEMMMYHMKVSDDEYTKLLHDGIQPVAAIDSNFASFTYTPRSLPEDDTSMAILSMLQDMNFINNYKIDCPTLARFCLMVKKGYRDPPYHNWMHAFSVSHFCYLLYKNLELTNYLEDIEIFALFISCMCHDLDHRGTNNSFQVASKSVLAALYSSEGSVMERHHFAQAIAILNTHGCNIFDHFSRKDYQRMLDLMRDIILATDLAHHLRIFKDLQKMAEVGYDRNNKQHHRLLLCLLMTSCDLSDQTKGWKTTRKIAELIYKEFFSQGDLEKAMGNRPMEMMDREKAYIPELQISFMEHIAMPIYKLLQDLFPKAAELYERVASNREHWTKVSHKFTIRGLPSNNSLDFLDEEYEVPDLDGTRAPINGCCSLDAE
# Phosphodiesterase 4 = Phosphodiesterase 4 (Homo sapiens, UniProt P27815+Q08499+Q07343+Q08493); experiment: Inhibition of PDE4 (unknown origin); assay type: protein assay
# [30] = molecular target: cGMP-specific 3',5'-cyclic phosphodiesterase (Canis lupus familiaris, UniProt O77746); experiment: Inhibition of PDE5 (unknown origin); design: species or system Homo sapiens
# [31] = molecular target: Dual 3',5'-cyclic-AMP and -GMP phosphodiesterase 11A (Homo sapiens, UniProt Q9HCR9); experiment: Inhibition of PDE11 (unknown origin)
# Dual 3',5'-cyclic-AMP and -GMP phosphodiesterase 11A, sequence (Q9HCR9 whole entry): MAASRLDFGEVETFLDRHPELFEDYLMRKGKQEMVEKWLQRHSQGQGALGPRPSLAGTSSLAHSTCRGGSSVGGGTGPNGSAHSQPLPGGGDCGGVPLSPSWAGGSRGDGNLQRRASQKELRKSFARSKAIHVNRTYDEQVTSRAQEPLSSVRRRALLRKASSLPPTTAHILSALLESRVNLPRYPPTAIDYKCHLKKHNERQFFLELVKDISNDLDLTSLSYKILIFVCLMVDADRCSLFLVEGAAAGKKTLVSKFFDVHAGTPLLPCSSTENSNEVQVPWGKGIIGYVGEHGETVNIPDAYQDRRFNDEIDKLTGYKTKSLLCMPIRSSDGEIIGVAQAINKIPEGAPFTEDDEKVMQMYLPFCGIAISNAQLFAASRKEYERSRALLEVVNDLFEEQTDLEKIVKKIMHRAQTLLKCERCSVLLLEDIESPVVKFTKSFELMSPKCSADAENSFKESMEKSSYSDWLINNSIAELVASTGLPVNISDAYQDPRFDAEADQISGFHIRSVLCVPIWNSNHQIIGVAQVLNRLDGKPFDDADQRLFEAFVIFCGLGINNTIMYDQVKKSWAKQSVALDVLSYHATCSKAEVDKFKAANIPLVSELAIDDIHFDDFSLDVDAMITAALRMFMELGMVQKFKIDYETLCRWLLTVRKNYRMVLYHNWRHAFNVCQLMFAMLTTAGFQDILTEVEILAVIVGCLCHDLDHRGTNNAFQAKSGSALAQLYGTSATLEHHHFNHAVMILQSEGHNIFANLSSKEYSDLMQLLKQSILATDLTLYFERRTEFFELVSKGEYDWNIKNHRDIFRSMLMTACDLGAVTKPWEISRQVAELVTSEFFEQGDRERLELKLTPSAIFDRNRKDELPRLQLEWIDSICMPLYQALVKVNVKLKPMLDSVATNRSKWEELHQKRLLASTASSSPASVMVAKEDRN
# Phosphodiesterase 8 = Phosphodiesterase 8 (Homo sapiens, UniProt O95263+O60658); experiment: Inhibition of PDE8 (unknown origin); assay type: protein assay
# [32] = Half life in non-human primates at 0.5 mg/kg, po; assay type: ADME, organism-based; design: dose 0.5 mg/kg, route oral; details: monkey, in vivo
# [33] = AUC in non-human primates at 0.5 mg/kg, po; assay type: ADME, organism-based; design: dose 0.5 mg/kg, route oral; details: monkey, plasma
# [34] = Half life in dog at 1 mg/kg, po; assay type: ADME, organism-based, Canis lupus familiaris; design: dose 1 mg/kg, route oral; details: in vivo
# Phosphodiesterase 3 = Phosphodiesterase 3 (Homo sapiens, UniProt Q14432+Q13370); experiment: Inhibition of PDE3 (unknown origin); assay type: protein assay
# [35] = molecular target: High affinity cGMP-specific 3',5'-cyclic phosphodiesterase 9A (Homo sapiens, UniProt O76083); experiment: Inhibition of PDE9 (unknown origin)
# High affinity cGMP-specific 3',5'-cyclic phosphodiesterase 9A, sequence (O76083 whole entry): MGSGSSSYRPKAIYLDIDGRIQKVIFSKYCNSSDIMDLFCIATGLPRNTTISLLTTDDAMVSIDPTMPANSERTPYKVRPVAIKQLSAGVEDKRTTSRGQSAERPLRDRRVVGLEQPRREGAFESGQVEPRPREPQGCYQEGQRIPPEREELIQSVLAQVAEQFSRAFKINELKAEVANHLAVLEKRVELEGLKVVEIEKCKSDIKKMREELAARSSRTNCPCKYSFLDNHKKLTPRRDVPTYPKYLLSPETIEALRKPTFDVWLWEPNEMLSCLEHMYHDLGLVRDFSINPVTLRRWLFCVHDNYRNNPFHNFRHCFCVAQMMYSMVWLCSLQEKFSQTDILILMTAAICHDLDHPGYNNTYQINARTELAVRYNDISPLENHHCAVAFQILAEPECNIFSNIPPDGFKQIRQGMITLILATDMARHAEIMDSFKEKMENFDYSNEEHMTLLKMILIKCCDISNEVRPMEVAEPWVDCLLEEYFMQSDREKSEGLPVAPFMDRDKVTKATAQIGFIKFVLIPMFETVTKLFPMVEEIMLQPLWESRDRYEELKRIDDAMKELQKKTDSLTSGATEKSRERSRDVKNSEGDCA
# [36] = Oral bioavailability in non-human primates at 0.5 mg/kg; assay type: ADME, organism-based; details: monkey, in vivo
# Phosphodiesterase 6 = experiment: Inhibition of PDE6 (unknown origin); assay type: protein assay, Homo sapiens
# [37] = Oral bioavailability in dog at 1 mg/kg; assay type: ADME, organism-based, Canis lupus familiaris; details: in vivo
# [38] = AUC in dog at 1 mg/kg, po; assay type: ADME, organism-based, Canis lupus familiaris; design: dose 1 mg/kg, route oral; details: plasma
# Phosphodiesterase 1 = Phosphodiesterase 1 (Homo sapiens, UniProt P54750+Q01064+Q14123); experiment: Inhibition of PDE1 (unknown origin); assay type: protein assay
clearance [6] [L/h/kg],microsomal CLint at 1 µM [8] [µL/min/mg],pEC50 (Rattus norvegicus [10]),half-life [17] [h],Vd [18] [L/kg],microsomal CLint at 1 µM [20] [µL/min/mg],pIC50 [21],half-life [25] [h],Compound,Vd [1] [L/kg],half-life [2] [h],clearance [3] [L/h/kg],minimal effective dose (Rattus norvegicus [4]) [mg/kg],AUC [5] [µM·h],half-life [9] [h],Occ (Rattus norvegicus [10]),AUC [11] [µM·h],Vd [14] [L/kg],clearance [15] [L/h/kg],Activity (Rattus norvegicus [19]),Occ (Rattus norvegicus [24]) [%],further results
3.03,29,6.02,23.1,31.2,463,10.00,1.72,CC(=O)N1CCC(c2cccnc2Oc2ccc(C(=O)c3nc4ccccc4[nH]3)cc2)CC1,1.62,1.26,0.052,0.3,21.5,7.41,Dose-dependent effect,1.61,0.5,0.82,Non-toxic,86.5,bioavailability [7]: 45%; AUC [12]: 9.59 µM·h; half-life [13]: 5.07 h; F (Rattus norvegicus [16]): 63%; AUC (Rattus norvegicus [22]): 1.62 µM·h; AUC (Rattus norvegicus [23]): 5.07 µM·h
0.62,50,6.93,4.26,2.27,119,9.10,3.99,O=C(c1ccc(Oc2nccnc2C2CCOCC2)cc1)c1nc2ccccc2[nH]1,,,,1,,,Dose-dependent effect,,,,Non-toxic,91,bioavailability [26]: 22%; AUC [27]: 7.75 µM·h; AUC [28]: 7.93 µM·h
,100,,,,> 399,,,O=C(c1ccc(Oc2ncccc2C2CCOCC2)cc1)c1nc2ccccc2[nH]1,,,,,,,,,,,,69.2,

Compound,clearance [6] [L/h/kg],microsomal CLint at 1 µM [8] [µL/min/mg],pEC50 (Rattus norvegicus [10]),half-life [17] [h],Vd [18] [L/kg],microsomal CLint at 1 µM [20] [µL/min/mg],pIC50 [21],half-life [25] [h],Vd [1] [L/kg],half-life [2] [h],clearance [3] [L/h/kg],minimal effective dose (Rattus norvegicus [4]) [mg/kg],AUC [5] [µM·h],half-life [9] [h],Occ (Rattus norvegicus [10]),AUC [11] [µM·h],Vd [14] [L/kg],clearance [15] [L/h/kg],Activity (Rattus norvegicus [19]),Occ (Rattus norvegicus [24]) [%],further results
CC(=O)N1CCC(c2nccnc2Oc2ccc(C(=O)c3nc4ccccc4[nH]3)cc2)CC1,0.54,20,6.15,3.16,0.81,41,10.00,3.35,0.83,1.09,0.074,0.3,13.7,6.89,Dose-dependent effect,3.41,0.77,0.34,Non-toxic,86.3,IC50 (Phosphodiesterase 7): > 30 µM; pIC50 [29]: < 4.52; IC50 (Phosphodiesterase 4): > 30 µM; pIC50 [30]: < 4.52; pIC50 [31]: < 4.52; IC50 (Phosphodiesterase 8): > 30 µM; half-life [32]: 2.48 h; AUC [33]: 2.4 µM·h; half-life [34]: 11 h; bioavailability [26]: 49%; IC50 (Phosphodiesterase 3): > 30 µM; pIC50 [35]: < 4.52; bioavailability [36]: 71%; AUC [27]: 8.31 µM·h; IC50 (Phosphodiesterase 6): > 30 µM; AUC [28]: 19.8 µM·h; bioavailability [37]: 72%; AUC [38]: 16.9 µM·h; IC50 (Phosphodiesterase 1): > 30 µM
